Results pooled from the literature.
Compare with care: the assays were run in different laboratories.
Cell line: A549
Effect on: cell growth or viability

NCCC(=O)Nc1ccccc1/N=c1\cc(-c2ccc3nc(N)oc3c2)oc2cc(O)ccc12 — inhibition (CCK-8; 1 µM): 23.2%
CCCCCCCCCCCCCCCCCCOc1ccc(CC(=O)OCC[N+](C)(C)C)cc1 — inhibition (SRB; 10 µM): 5.41%
COc1ccc(NC(=O)Nc2cccc(-c3cn(Cc4cccc(Cl)c4)nn3)c2)cc1 — viability (CCK-8; 50 µM; 72 h): 237%
NCC(=O)Nc1ccccc1/N=c1\cc(-c2ccc3c(c2)OCO3)oc2c(N)cccc12 — inhibition (CCK-8; 1 µM): -3.51%
O=C(Nc1ccc(Cl)cc1)Nc1cccc(-c2cn(Cc3cccc(Br)c3)nn2)c1 — viability (CCK-8; 20 µM; 72 h): 123%
CCOc1ccc(C(=O)CC(SCc2ccc(Cl)cc2)C(=O)OC)cc1 (stereo not drawn) — EC50 (MTT; 48 h): > 250 µM
COc1ccc(NC(=O)NCc2cn(Cc3ccc(C)cc3)nn2)cc1 — viability (CCK-8; 20 µM; 72 h): 70.4%
CCCCCCCCCCCCCCCCCCOc1ccccc1CC(=O)OCC[N+](CC)(CC)CC — inhibition (SRB; 10 µM): 70.7%
O=C(Nc1ccc(-c2cn(Cc3ccc(Br)cc3)nn2)cc1)Nc1ccccc1Br — viability (CCK-8; 50 µM; 72 h): 89%
C[C@H](N)C(=O)Nc1ccccc1/N=c1\cc(-c2ccc3c(c2)OCCO3)oc2cc(F)ccc12 — inhibition (CCK-8; 1 µM): -0.65%
N#CSCCCCOc1ccc2c(-c3ccccc3)cc(=O)oc2c1 — GI50 (SRB): 36 µM
O=C(NCc1cn(Cc2ccc(Br)cc2)nn1)Nc1ccccc1Br — viability (CCK-8; 50 µM; 72 h): 91.5%
CCCCCCCCCCCCCCCCCCOc1ccc(CC(=O)OCCC[N+](C)(C)C)cc1 — inhibition (SRB; 10 µM): 21.9%
N[C@@H](CO)C(=O)Nc1ccccc1/N=c1\cc(-c2ccc3c(c2)OCO3)oc2ccccc12 — inhibition (CCK-8; 1 µM): -0.16%
O=C(NCc1cn(Cc2cccc(Cl)c2)nn1)Nc1ccc(Cl)cc1 — viability (CCK-8; 50 µM; 72 h): 79.5%
CCCCCCCCCCCCCCCCCCOc1cccc(CC(=O)OCC[N+]2(C)CCCCC2)c1 — inhibition (SRB; 10 µM): 9.38%
NCCCC(=O)Nc1ccccc1/N=c1\cc(-c2ccc3c(c2)OCO3)oc2ccccc12 — inhibition (CCK-8; 1 µM): -0.2%
CCCCCCCCCCCCCCCCCCOc1cccc(CC(=O)OCC[N+](CC)(CC)CC)c1 — inhibition (SRB; 10 µM): 40%
CCC(=O)NCc1ccc(-c2cnc(C3CN(C(=O)c4cnc(NC(=O)[C@@H]5CC(C)(C)CN5)s4)C3)s2)c2ccccc12 — GI50 (14 days): > 3 µM
COc1ccc(NC(=O)Nc2ccc(-c3cn(Cc4ccc(Cl)cc4)nn3)cc2)cc1 — viability (CCK-8; 50 µM; 72 h): 98.3%
COc1ccc2/c(=N/c3ccccc3NC(=O)[C@@H](N)CO)cc(-c3ccc4c(c3)OCCO4)oc2c1 — inhibition (CCK-8; 1 µM): 1.6%
O=C(Nc1ccc(Cl)cc1)Nc1cccc(-c2cn(Cc3cccc(Cl)c3)nn2)c1 — viability (CCK-8; 20 µM; 72 h): 115%
COc1ccc(NC(=O)NCc2cn(Cc3ccc(Br)cc3)nn2)cc1 — viability (CCK-8; 20 µM; 72 h): 102%
O=C(Nc1ccc(Cl)cc1)Nc1ccc(-c2cn(Cc3cccc(Cl)c3)nn2)cc1 — viability (CCK-8; 20 µM; 72 h): 64.6%
NCCCCC(=O)Nc1ccccc1/N=c1\cc(-c2ccc3c(c2)OCO3)oc2ccccc12 — inhibition (CCK-8; 1 µM): 3.56%
O=C(NCc1cn(Cc2ccc(Cl)cc2)nn1)Nc1ccc(Cl)cc1 — viability (CCK-8; 20 µM; 72 h): 61.7%
C[C@H](N)C(=O)Nc1ccccc1/N=c1\cc(-c2ccc3c(c2)OCCO3)oc2c(N)cccc12 — inhibition (CCK-8; 1 µM): 0.27%
CCCCCCCCCCCCCCCCCCOc1ccc(CC(=O)OCC[N+](CC)(CC)CC)cc1 — inhibition (SRB; 10 µM): 21.2%
O=C(Nc1cccc(-c2cn(Cc3ccc(Cl)cc3)nn2)c1)Nc1ccccc1Br — viability (CCK-8; 20 µM; 72 h): 159%
COc1ccc(NC(=O)NCc2cn(Cc3ccccc3C)nn2)cc1 — viability (CCK-8; 50 µM; 72 h): 68%
CCCCCCCCCCCCCCCCCCOc1ccc(CC(=O)OCC[N+]2(C)CCCCC2)cc1 — inhibition (SRB; 10 µM): 11.1%
O=C(NCc1cn(Cc2ccc(Br)cc2)nn1)Nc1ccc(Cl)cc1 — viability (CCK-8; 50 µM; 72 h): 97%
COc1ccc(NC(=O)Nc2cccc(-c3cn(Cc4ccccc4C)nn3)c2)cc1 — viability (CCK-8; 50 µM; 72 h): 212%
Cc1cc(=O)oc2cc(OCCCCSC#N)ccc12 — GI50 (SRB): 5 µM
COc1ccc(NC(=O)Nc2ccc(-c3cn(Cc4cccc(Cl)c4)nn3)cc2)cc1 — viability (CCK-8; 50 µM; 72 h): 91.2%
CCCCCCCCCCCCCCCCCCOc1cccc(CC(=O)OCC[N+]2(C)CCOCC2)c1 — inhibition (SRB; 10 µM): 7.62%
